From ChEMBL document CHEMBL4765291, “Design, synthesis and biological evaluation of novel 3,4-dihydro-2(1H)-quinolinone derivatives as potential chitin synthase inhibitors and antifungal agents” (Eur J Med Chem, 2020)
Values after ≈ are worked out from the molar mass of the structure shown.

Key:
Candida albicans [1] = assay: Synergistic antifungal activity against Candida albicans ATCC 76615 assessed as fractional inhibitory concentration index in presence of fluconazole by checkerboard method; assay type: functional
Summary of the method: (§1)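 Checkerboard combined with two-fold broth dilution, pairing test compound with fluconazole or polyoxin B. FIC index = (MIC A combined/MIC A alone) + (MIC B combined/MIC B alone); >2 antagonistic, 1–2 additive, ≤1 synergistic. Three independent repeats.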

Escherichia coli = assay: Antibacterial activity against Escherichia coli JM 109
Cryptococcus neoformans [2] = assay: Synergistic antifungal activity against Cryptococcus neoformans ATCC 32719 assessed as fractional inhibitory concentration index in presence of Polyoxin B by checkerboard method; assay type: functional; summary of the method: as §1
Bacillus subtilis = assay: Antibacterial activity against Bacillus subtilis ATCC 6633; assay type: functional
Summary of the method: (§2)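 Two-fold serial broth dilution in 96-well plates following National Committee standards; compounds tested at different concentrations. Medium: beef extract peptone (1% peptone, 0.3% beef extract, 0.5% NaCl). Incubation 18–24 h. MIC recorded; streptomycin and norfloxacin as control drugs; each group tested in triplicate.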

Staphylococcus aureus [3] = assay: Antibacterial activity against methicillin-resistant Staphylococcus aureus N. 315; assay type: functional
Summary of the method: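 Two-fold serial broth dilution in 96-well plates per national clinical standard; beef extract peptone medium (1% peptone, 0.3% beef extract, 0.5% NaCl, […]). Compounds from DMSO stock diluted to test concentrations; incubation 18–24 h. MIC recorded; each group tested independently in triplicate.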

Candida tropicalis = assay: Inhibition of Candida tropicalis ATCC 750 chitin synthase at 300 ug/ml using UDP-GlcNAc as substrate relative to control; details: dose 300.0 µg/ml
Summary of the method: (§3)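 Chitin synthase prepared from C. tropicalis ATCC 750 by low- and high-speed centrifugation. DMSO stocks (10 mg/mL) diluted in 50 mM Tris-HCl pH 7.5; test concentrations 300–9.375 µg/mL. Chitin synthesized in WGA-coated wells, bound with WGA-HRP, washed, developed with TMB/H2O2, stopped with 2 M H2SO4, OD read. Duplicate; polyoxin B positive control.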

Candida albicans [4] = assay: Antifungal activity against Candida albicans ATCC 76615 incubated for 48 hrs by two-fold broth dilution analysis; assay type: functional
Summary of the method: (§4)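 Stock solutions in DMSO, diluted to 0.25–512 µg/mL; two-fold serial broth dilution in 96-well plates. Fungi grown on modified Sabouraud chloramphenicol agar (1% peptone, 2% glucose, […]). Incubated 48 h at 37 °C, then MIC (µg/mL) recorded. Fluconazole and polyoxin B as positive controls; each group tested in triplicate.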

Aspergillus fumigatus [5] = assay: Antifungal activity against Aspergillus fumigatus GIMCC 3.19 incubated for 48 hrs by two-fold broth dilution analysis; assay type: functional; summary of the method: as §4
Cryptococcus neoformans [6] = assay: Synergistic antifungal activity against Cryptococcus neoformans ATCC 32719 assessed as fractional inhibitory concentration index in presence of fluconazole by checkerboard method; assay type: functional; summary of the method: as §1
Proteus vulgaris = assay: Antibacterial activity against Bacillus proteus ATCC 8427; assay type: functional; summary of the method: as §2
Candida albicans [7] = assay: Synergistic antifungal activity against Candida albicans ATCC 76615 assessed as fractional inhibitory concentration index in presence of Polyoxin B by checkerboard method; assay type: functional; summary of the method: as §1
Cryptococcus neoformans [8] = assay: Antifungal activity against Cryptococcus neoformans ATCC 32719 incubated for 48 hrs by two-fold broth dilution analysis; assay type: functional; summary of the method: as §4
Candida albicans [9] = assay: Antifungal activity against Candida albicans ATCC 90023 incubated for 48 hrs by two-fold broth dilution analysis; assay type: functional; summary of the method: as §4
[10] = Inhibition of Candida tropicalis ATCC 750 chitin synthase using UDP-GlcNAc as substrate; summary of the method: as §3
Staphylococcus aureus [11] = assay: Antibacterial activity against Staphylococcus aureus ATCC 25923; assay type: functional; summary of the method: as §2
Aspergillus flavus [12] = assay: Synergistic antifungal activity against Aspergillus flavus ATCC 16870 assessed as fractional inhibitory concentration index in presence of fluconazole by checkerboard method; assay type: functional; summary of the method: as §1
Aspergillus flavus [13] = assay: Synergistic antifungal activity against Aspergillus flavus ATCC 16870 assessed as fractional inhibitory concentration index in presence of Polyoxin B by two-fold broth dilution checkerboard method; assay type: functional; summary of the method: as §1
Candida albicans [14] = assay: Synergistic antifungal activity against Candida albicans ATCC 90023 assessed as fractional inhibitory concentration index in presence of fluconazole by checkerboard method; assay type: functional; summary of the method: as §1
Aspergillus flavus [15] = assay: Antifungal activity against Aspergillus flavus ATCC 16870 incubated for 48 hrs by two-fold broth dilution analysis; assay type: functional; summary of the method: as §4
Pseudomonas aeruginosa = assay: Antibacterial activity against Pseudomonas aeruginosa ATCC 9027; assay type: functional; summary of the method: as §2
Aspergillus fumigatus [16] = assay: Synergistic antifungal activity against Aspergillus fumigatus GIMCC 3.19 assessed as fractional inhibitory concentration index in presence of fluconazole by checkerboard method; assay type: functional; summary of the method: as §1
Candida albicans [17] = assay: Synergistic antifungal activity against Candida albicans ATCC 90023 assessed as fractional inhibitory concentration index in presence of Polyoxin B by checkerboard method; assay type: functional; summary of the method: as §1
[18] = Noncompetitive inhibition of Candida tropicalis ATCC 750 chitin synthase using […] as substrate by Lineweaver-Burk plot
Summary of the method: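 Same WGA-capture chitin synthase assay, run with UDP-GlcNAc at 0.5, 1.0, 1.5 and 2.0 mM and inhibitor at 0, 0.032, 0.126 and 0.25 mM. Inhibition type read from Lineweaver-Burk plots; Ki taken from the intersection of the lines.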

Aspergillus fumigatus [19] = assay: Synergistic antifungal activity against Aspergillus fumigatus GIMCC 3.19 assessed as fractional inhibitory concentration index in presence of Polyoxin B by checkerboard method; assay type: functional; summary of the method: as §1

SMILES | fractional inhibitory concentration index (FICI) (Candida albicans [1]) | MIC (Escherichia coli) [µg/mL] | fractional inhibitory concentration index (FICI) (Cryptococcus neoformans [2]) | MIC (Bacillus subtilis) [µg/mL] | MIC (Staphylococcus aureus [3]) [µg/mL] | inhibition (Candida tropicalis) [%] | MIC (Candida albicans [4]) [µg/mL] | MIC (Aspergillus fumigatus [5]) [µg/mL] | fractional inhibitory concentration index (FICI) (Cryptococcus neoformans [6]) | MIC (Proteus vulgaris) [µg/mL] | fractional inhibitory concentration index (FICI) (Candida albicans [7]) | MIC (Cryptococcus neoformans [8]) [µg/mL] | MIC (Candida albicans [9]) [µg/mL] | IC50 [10] [µM] | MIC (Staphylococcus aureus [11]) [µg/mL] | fractional inhibitory concentration index (FICI) (Aspergillus flavus [12]) | fractional inhibitory concentration index (FICI) (Aspergillus flavus [13]) | fractional inhibitory concentration index (FICI) (Candida albicans [14]) | MIC (Aspergillus flavus [15]) [µg/mL] | MIC (Pseudomonas aeruginosa) [µg/mL] | further results
Cc1cccc(NC(=O)/C=C/C(=O)NC2Cc3ccccc3NC2=O)c1 (stereo not given) | 1.5 | 512 (≈ 1470 µM) | 2 | 256 (≈ 733 µM) | 512 (≈ 1470 µM) | 78.3 | 2 (≈ 5.72 µM) | 4 (≈ 11.4 µM) | 1.5 | 256 (≈ 733 µM) | 1 | 64 (≈ 183 µM) | 1 (≈ 2.86 µM) | 90 | 128 (≈ 366 µM) | 1.5 | 1 | 0.5 | 2 (≈ 5.72 µM) | 512 (≈ 1470 µM) | fractional inhibitory concentration index (FICI) (Aspergillus fumigatus [16]): 0.75; fractional inhibitory concentration index (FICI) (Candida albicans [17]): 0.375; Ki [18]: 120 µM; fractional inhibitory concentration index (FICI) (Aspergillus fumigatus [19]): 0.75
COc1ccccc1NC(=O)/C=C/C(=O)NC1Cc2ccccc2NC1=O (stereo not given) | 0.75 | 256 (≈ 701 µM) | 1 | 256 (≈ 701 µM) | 256 (≈ 701 µM) | 82.3 | 1 (≈ 2.74 µM) | 4 (≈ 10.9 µM) | 0.5 | 256 (≈ 701 µM) | 0.5 | 8 (≈ 21.9 µM) | 1 (≈ 2.74 µM) | 160 | 128 (≈ 350 µM) | 1 | 0.75 | 0.5 | 2 (≈ 5.47 µM) | 512 (≈ 1400 µM) | fractional inhibitory concentration index (FICI) (Aspergillus fumigatus [16]): 0.375; fractional inhibitory concentration index (FICI) (Candida albicans [17]): 0.375; fractional inhibitory concentration index (FICI) (Aspergillus fumigatus [19]): 0.375
Cc1ccccc1NC(=O)/C=C/C(=O)NC1Cc2ccccc2NC1=O (stereo not given) | – | 256 (≈ 733 µM) | – | 512 (≈ 1470 µM) | 256 (≈ 733 µM) | 67.3 | 1 (≈ 2.86 µM) | 4 (≈ 11.4 µM) | – | 256 (≈ 733 µM) | – | 16 (≈ 45.8 µM) | 2 (≈ 5.72 µM) | 380 | 128 (≈ 366 µM) | – | – | – | 4 (≈ 11.4 µM) | 512 (≈ 1470 µM) | –
